A selection: hits, their analogues and other compounds. The true share with any hit is near 1.8%.
ARNT-TACC3 inh: disruptors of ARNT/TACC3 protein interaction, primary screen, biochemical, AlphaScreen, single concentration; AlphaScreen His-ARNT PAS-B/GST-TACC3 binding, luminescence; TACC3 fragment carries E629A point mutation; inhibition, % at 9.99 µM; 0.66% of 390,000 active; AID 623870, 2012;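 active means mean inhibition of replicates at least 50% and at least half of replicates each reaching 50%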;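 further: 0% = complete ARNT plus TACC3 wells and 100% = ARNT alone without TACC3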
HTRA1 inhibitor: HTRA1 serine protease inhibitors, primary screen, biochemical, fluorescence polarization, HTS | AID 504803, 2011 | 0.5% of 340,000 active | Q92743 | inhibition, % at 5.96 µM | recombinant HTRA1, FP-rhodamine activity-based probe; in the data active means inhibition above about 36%;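 further: 0% = enzyme with DMSO and 100% = wells lacking enzyme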
SIAE primary: human SIAE inhibitors, primary screen, biochemical, fluorescence polarization, FP-Rh probe, 1536-well HTS; SIAE FP-Rh probe binding; 0.69% of 370,000 active; Sialate O-acetylesterase (Homo sapiens), Q9HAT2; inhibition, % at 9.66 µM;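 active means inhibition above a cutoff: mean of compounds within the control limits plus 3 SD of those, cut at about 17% in these data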;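 further: 0% = plate median of compound wells and 100% = probe without SIAE protein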
TCR-CD3 inh: inhibitors of human TCR-CD3 interaction, primary screen, biochemical, fluorescence, TAMRA-labeled TCR probe | inhibition, % at 9.4 µM | 0.37% of 360,000 active | T-cell receptor (TCR);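 further: recombinant mutant TCR 2C K166C tagged with TAMRA read by polarization; 0% = receptor in buffer alone and 100% = receptor with positive control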
mABHD4 FP: ABHD4 inhibitors, primary screen, biochemical, fluorescence polarization, mouse. purified mABHD4, FP-Rh probe fluorescence polarization. AID 720543, 2013. inhibition, % at 8.92 µM. 0.54% of 370,000 active. (Lyso)-N-acylphosphatidylethanolamine lipase (Mus musculus), Q8VD66;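 active means inhibition exceeding the mean over every tested compound plus 3 SD, cut at about 30% in these data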;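 further: 0% = plate median of compound wells and 100% = S159A mutant with DMSO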
Target sequence (Q8VD66 whole entry, looked up): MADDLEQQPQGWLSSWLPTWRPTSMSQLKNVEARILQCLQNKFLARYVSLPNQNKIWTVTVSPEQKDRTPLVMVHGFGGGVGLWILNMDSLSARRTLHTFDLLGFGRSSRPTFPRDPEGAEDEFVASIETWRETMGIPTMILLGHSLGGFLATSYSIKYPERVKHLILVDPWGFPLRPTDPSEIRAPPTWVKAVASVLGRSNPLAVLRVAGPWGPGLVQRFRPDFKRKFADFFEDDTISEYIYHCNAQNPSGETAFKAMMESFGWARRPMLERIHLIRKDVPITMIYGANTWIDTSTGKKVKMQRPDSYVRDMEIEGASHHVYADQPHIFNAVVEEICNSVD
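Assay system: wild-type mouse ABHD4 protein; compound: single nominal dose of 8.92 µM, 0.89% DMSO final; schedule: 45 min + 60 min at 25 °C; measured by: FP readout, ex 525 nm / em 598 nm; evaluation: % inhibition of FP-Rh probe binding versus controls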
BSA probe FL: compounds interfering with TAMRA-BSA probe, counter-screen for TCR-CD3 interaction inhibitor project, biochemical, fluorescence, TAMRA-labeled BSA; shares compounds with TCR-CD3 inh; inhibition, % at 9.4 µM; TAMRA-labeled BSA probe fluorescence counterscreen; 10% of 1,200 active; in the data active means inhibition above about 23%;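 further: 0% = buffer low control and 100% = reference high control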
TCR-CD3 conf: TCR-CD3 interaction inhibitors, retest, confirmation, biochemical, fluorescence, TAMRA-labeled TCR probe. shares compounds with TCR-CD3 inh. TAMRA-labeled TCR probe fluorescence binding assay. inhibition, % at 9.4 µM. 48% of 1,200 active
Starred values were filed as active, the others as inactive; / = no result shown. Unless noted, no stated cut-off is given here; in the data, active means inhibition above about 19%; inactive means the rest.

SMILES	ARNT-TACC3 inh	HTRA1 inhibitor	SIAE primary	TCR-CD3 inh	mABHD4 FP	BSA probe FL	TCR-CD3 conf
COc1ccc(N/N=C/c2c(C(=O)O)ccc3ccccc23)cc1	2.9	8.0	-2.7	5.3	20.5	/	/
CC(=O)c1cc(-c2ccc(F)cc2)n(CCC(=O)NC(C)(C)C)c1C	/	-2.7	1.4	20.3*	2.7	1.8	-1.8
C[C@@H]1CN([C@H](C)CO)C(=O)c2cc(-c3cccnc3)cnc2O[C@@H]1CN(C)Cc1ccc(-c2ccccc2)cc1	0.7	/	/	/	/	/	/
COc1cccc2c(SCC(=O)N/N=C/c3ccc(O)c(O)c3)cc(C)nc12	-7.5	/	5.0	44.8*	28.9	-13.9	78.7*
CC(=O)Nc1ccc2c(c1)C(=O)N(C)[C@@H]1CC[C@@H](CC(=O)NCc3ccccc3)O[C@H]1CO2	-16.3	/	/	/	/	/	/
COCC#Cc1ccc2c(c1)O[C@@H](CN(C)C(=O)C1CCC1)[C@H](C)CN([C@H](C)CO)S2(=O)=O	-4.1	/	/	/	/	/	/
CCCC(=O)Nc1ccc2c(c1)C(=O)N(C)C[C@@H](OC)[C@H](C)CN(CCC(F)(F)F)[C@@H](C)CO2	-8.1	/	/	/	/	/	/
C=CCn1c(C)cc(-c2csc(NC(=O)CCc3nc4ccccc4c(=O)[nH]3)n2)c1C	-0.4	-2.9	6.4	24.6*	-2.2	-3.5	-1.1
COc1ccc(CCNC(=O)C(=O)NCC2OCCN2S(=O)(=O)c2ccc(OC)cc2)cc1 (configuration not stated)	1.0	-7.1	1.5	49.1*	7.5	-2.5	6.6
CN(C)C(=O)[C@@H]1[C@@H](CO)[C@@H]2Cn3c(ccc(-c4ccncc4)c3=O)[C@H]1N2CC1CC1	-1.0	/	/	/	/	/	/
CCOc1ccc(-n2c(O)c(/C=N/NC(=O)C3COc4ccccc4O3)c3ccccc3c2=O)cc1 (configuration not stated)	/	14.4	2.4	20.3*	19.6	0.3	36.5*
O=C(O)c1cccc(-n2cccc2/C=C2/NC(=O)N(c3ccc(Cl)cc3)C2=O)c1	13.3	11.1	-1.9	36.0*	4.1	-11.4	31.3*
C[C@H](O)[C@@H]1C(=O)N2CCc3c([nH]c4cccc(-c5ccccc5)c34)[C@@H]2C[C@@H]1N(C)C(=O)OCc1ccccc1	/	/	-3.3	21.1*	-4.5	3.0	6.5
O=C(Nc1ccccc1C(F)(F)F)c1ccsc1	-6.9	2.0	-2.6	-4.8	-7.8	/	/
COc1cc(/C=N/NC(=O)C(=O)/C=C2\NC(C)(C)Cc3ccccc32)ccc1O	3.6	7.8	-0.3	25.7*	8.6	-9.4	13.9
Cc1[nH]c(C)c2c(=O)n(-c3ccccc3)ncc12	29.4	-3.3	-94.4	30.8*	-82.9	10.7	8.6
CCOC(=O)c1cnc(Cc2ccccc2)[nH]c1=O	-13.9	0.1	-2.8	33.4*	0.3	2.0	0.6
CN(C)c1ccc(S(=O)(=O)N2CCCCC2)cc1NC(=O)C1CSC2(C)CCC(=O)N12 (configuration not stated)	-1.4	5.1	-5.0	-0.1	1.1	/	/
COCCCNC(=O)CC(C)c1ccccc1 (configuration not stated)	-4.4	-3.9	-0.7	110.1*	2.1	3.3	6.4
O=C(C[C@H]1CC[C@H]2[C@@H](COC[C@@H](O)CN2S(=O)(=O)c2ccc(F)cc2)O1)NCC1CC1	1.1	/	/	/	/	/	/
O=C(Nc1cccc(C(F)(F)F)c1)c1cc2ncc(Br)cn2n1	0.4	-9.4	-11.4	6.9	-5.2	/	/
Cc1noc(C)c1NC(=O)Nc1ccc2c(c1)C(=O)N([C@H](C)CO)C[C@@H](C)[C@H](CN(C)Cc1ccncc1)OCCCC[C@H](C)O2	-9.4	/	/	/	/	/	/
CC(=O)N(C)C[C@@H]1Oc2ncc(-c3ccccc3C)cc2C(=O)N([C@@H](C)CO)C[C@@H]1C	0.8	/	/	/	/	/	/
Cc1ccc2nc(C)cc(SCC(=O)N/N=C/c3ccco3)c2c1	-0.5	-13.4	-0.3	19.1*	8.6	0.1	4.0
O=[N+]([O-])c1ccc(N=Nc2ccc(O)cc2O)cc1	-8.5	0.3	4.0	2.1	25.2	/	/
SMILES	ARNT-TACC3 inh	HTRA1 inhibitor	SIAE primary	TCR-CD3 inh	mABHD4 FP	BSA probe FL	TCR-CD3 conf
O=c1c2c(-c3ccccc3)csc2ncn1/N=C/c1cccc([N+](=O)[O-])c1O	72.5*	2.8	1.1	29.4*	13.6	-13.8	31.3*
COc1cccc(-c2ccc3n(c2=O)C[C@@H]2[C@@H](CO)[C@H](C(=O)N(C)C)[C@H]3N2Cc2cncnc2)c1	-11.9	/	/	/	/	/	/
CCOc1cc(/C=N/NC(=O)COc2ccc(Cl)cc2)ccc1OS(=O)(=O)c1ccccc1	-4.8	-70.2	-21.4	28.4*	-33.1	24.0*	35.3*
COc1ccccc1Nc1nc(N)nc(CN2CCOCC2)n1	36.2	-0.6	-0.4	6.1	0.7	/	/
CCCNC(=O)C[C@@H]1CC[C@@H]2[C@H](COc3ccc(NS(=O)(=O)CC)cc3C(=O)N2C)O1	0.9	/	/	/	/	/	/
C[C@H]1CCCCO[C@H](CN(C)S(=O)(=O)c2ccc(F)cc2)[C@@H](C)CN([C@@H](C)CO)C(=O)c2cc(NS(C)(=O)=O)ccc2O1	-0.3	/	/	/	/	/	/
CCOC(=O)c1cc(S(=O)(=O)NC2CCCCC2)cn1C	5.2	6.2	1.4	30.0*	3.5	-4.1	2.5
O=C(CSc1nncn1-c1ccccn1)Nc1cccc(Cl)c1	-1.4	4.4	-0.5	-5.4	-2.1	/	/
COc1ccc2c(c1)c(C(=O)N/N=C/c1ccc(Br)cc1)c(C)n2C	-6.9	-17.4	0.1	7.0	-1.5	/	/
Cc1cc(C)nc(SCCC(=O)Nc2ccccc2C)n1	0.9	4.4	-2.3	107.2*	3.6	3.5	0.5
COc1ccc(CN(C2CCCC2)S(=O)(=O)c2ccc(-n3cnnn3)cc2)cc1OC	0.9	-7.7	4.5	82.3*	-9.8	-1.6	0.6
O=C(NNC(=S)Nc1ccccc1)NNC(=S)Nc1ccccc1	-0.5	14.7	10.1	30.2*	12.0	-2.3	17.0
Cc1c(O)cc2c(c1O)C(=O)CC(c1ccc(O)cc1)O2 (configuration not stated)	-1.0	2.5	-1.9	33.8*	-2.8	0.1	22.5*
CC(=O)OCCn1c2nc(=O)[nH]c(=O)c-2nc2cc(C)c(C)cc21	5.3	11.9	20.4*	36.7*	23.6	50.5*	34.0*
O=C(N[C@@H]1C=C[C@@H](CC(=O)N2CCCCC2)O[C@H]1CO)c1ccccn1	7.2	/	/	/	/	/	/
O=C(CCN1C(=O)/C(=C/c2ccc(Cl)cc2)SC1=S)NCCCn1ccnc1	4.7	-5.6	-0.5	23.0*	-29.5	0.3	19.8*

Assay outcomes deposited in PubChem BioAssay by several laboratories.
